Measured values from ChEMBL document CHEMBL4229342, “Synthesis of novel proxyphylline derivatives with dual Anti-Candida albicans and anticancer activity” (Eur J Med Chem, 2018).
Converted amounts (≈) assume the structure as drawn.

Assays:
CCRF-CEM [1] = test: Antiproliferative activity against human CCRF-CEM cells assessed as cell viability at 25 uM after 72 hrs by MTT assay; type: functional; conditions: read-out: Activity
Procedure, shortened: (§1)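 MTT viability assay in CCRF-CEM and MCF-7 cells after 72 h exposure at 25, 50, 100 and 200 µM. Results are relative to control cells without inhibitor in 0.5% DMSO. Done in triplicate; values are means ± SD of three independent experiments.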

CCRF-CEM [2] = test: Antiproliferative activity against human CCRF-CEM cells assessed as cell viability at 50 uM after 72 hrs by MTT assay; type: functional; conditions: read-out: Activity; procedure, shortened: as §1
CCRF-CEM [3] = test: Antiproliferative activity against human CCRF-CEM cells assessed as cell viability at 100 uM after 72 hrs by MTT assay; type: functional; conditions: read-out: Activity; procedure, shortened: as §1
CCRF-CEM [4] = test: Antiproliferative activity against human CCRF-CEM cells assessed as cell viability at 200 uM after 72 hrs by MTT assay; type: functional; conditions: read-out: Activity; procedure, shortened: as §1
MCF7 [5] = test: Antiproliferative activity against human MCF7 cells assessed as cell viability at 25 uM after 72 hrs by MTT assay; type: functional; conditions: MCF7, 72 h, read-out: Activity; procedure, shortened: as §1
MCF7 [6] = test: Antiproliferative activity against human MCF7 cells assessed as cell viability at 50 uM after 72 hrs by MTT assay; type: functional; conditions: MCF7, 72 h, read-out: Activity; procedure, shortened: as §1
MCF7 [7] = test: Antiproliferative activity against human MCF7 cells assessed as cell viability at 100 uM after 72 hrs by MTT assay; type: functional; conditions: MCF7, 72 h, read-out: Activity; procedure, shortened: as §1
MCF7 [8] = test: Antiproliferative activity against human MCF7 cells assessed as cell viability at 200 uM after 72 hrs by MTT assay; type: functional; conditions: MCF7, 72 h, read-out: Activity; procedure, shortened: as §1
CCRF-CEM [9] = test: Antiproliferative activity against human CCRF-CEM cells after 72 hrs by MTT assay; type: functional, cell-based
Procedure, shortened: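 EC50 was derived from a repeat 72 h MTT assay in CCRF-CEM or MCF-7 cells. It is the concentration killing 50% of tumour cells compared with control cells incubated without inhibitor in 0.5% DMSO.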

Candida albicans [10] = test: Growth inhibition of Candida albicans ATCC 90028 at 16 ug/ml incubated for 18 hrs at 35 degC by broth microdilution method relative to control; type: functional; conditions: ATCC 90028, 18 h, read-out: GI
Candida albicans [11] = test: Growth inhibition of Candida albicans ATCC 90028 at 16 ug/ml incubated for 48 hrs at 35 degC by broth microdilution method relative to control; type: functional; conditions: ATCC 90028, 48 h, read-out: GI
Candida albicans [12] = test: Growth inhibition of Candida albicans ATCC 90028 at 8 ug/ml incubated for 18 hrs at 35 degC by broth microdilution method relative to control; type: functional; conditions: ATCC 90028, 18 h, read-out: GI
Candida albicans [13] = test: Growth inhibition of Candida albicans ATCC 90028 at 8 ug/ml incubated for 48 hrs at 35 degC by broth microdilution method relative to control; type: functional; conditions: ATCC 90028, 48 h, read-out: GI
Candida albicans [14] = test: Growth inhibition of Candida albicans ATCC 90028 at 4 ug/ml incubated for 18 hrs at 35 degC by broth microdilution method relative to control; type: functional; conditions: ATCC 90028, 18 h, read-out: GI
Candida albicans [15] = test: Growth inhibition of Candida albicans ATCC 90028 at 8 ug/ml incubated for 4 hrs at 35 degC by broth microdilution method relative to control; type: functional; conditions: ATCC 90028, 4 h, read-out: GI
Candida albicans [16] = test: Growth inhibition of Candida albicans ATCC 90028 at 2 ug/ml incubated for 18 hrs at 35 degC by broth microdilution method relative to control; type: functional; conditions: ATCC 90028, 18 h, read-out: GI
Candida albicans [17] = test: Growth inhibition of Candida albicans ATCC 90028 at 2 ug/ml incubated for 4 hrs at 35 degC by broth microdilution method relative to control; type: functional; conditions: ATCC 90028, 4 h, read-out: GI
Candida albicans [18] = test: Growth inhibition of Candida albicans ATCC 90028 at 1 ug/ml incubated for 18 hrs at 35 degC by broth microdilution method relative to control; type: functional; conditions: ATCC 90028, 18 h, read-out: GI
Candida albicans [19] = test: Growth inhibition of Candida albicans ATCC 90028 at 1 ug/ml incubated for 4 hrs at 35 degC by broth microdilution method relative to control; type: functional; conditions: ATCC 90028, 4 h, read-out: GI
Candida albicans [20] = test: Growth inhibition of Candida albicans ATCC 90028 at 0.5 ug/ml incubated for 18 hrs at 35 degC by broth microdilution method relative to control; type: functional; conditions: ATCC 90028, 18 h, read-out: GI
Candida albicans [21] = test: Growth inhibition of Candida albicans ATCC 90028 at 0.5 ug/ml incubated for 4 hrs at 35 degC by broth microdilution method relative to control; type: functional; conditions: ATCC 90028, 4 h, read-out: GI
Candida albicans [22] = test: Growth inhibition of Candida albicans ATCC 90028 at 0.25 ug/ml incubated for 18 hrs at 35 degC by broth microdilution method relative to control; type: functional; conditions: ATCC 90028, 18 h, read-out: GI
Candida albicans [23] = test: Growth inhibition of Candida albicans ATCC 90028 at 0.25 ug/ml incubated for 4 hrs at 35 degC by broth microdilution method relative to control; type: functional; conditions: ATCC 90028, 4 h, read-out: GI
Candida albicans [24] = test: Growth inhibition of Candida albicans ATCC 90028 at 0.125 ug/ml incubated for 18 hrs at 35 degC by broth microdilution method relative to control; type: functional; conditions: ATCC 90028, 18 h, read-out: GI
Candida albicans [25] = test: Growth inhibition of Candida albicans ATCC 90028 at 0.125 ug/ml incubated for 4 hrs at 35 degC by broth microdilution method relative to control; type: functional; conditions: ATCC 90028, 4 h, read-out: GI
Candida albicans [26] = test: Growth inhibition of Candida albicans ATCC 90028 at 0.0625 ug/ml incubated for 18 hrs at 35 degC by broth microdilution method relative to control; type: functional; conditions: ATCC 90028, 18 h, read-out: GI
Candida albicans [27] = test: Growth inhibition of Candida albicans ATCC 90028 at 0.0625 ug/ml incubated for 4 hrs at 35 degC by broth microdilution method relative to control; type: functional; conditions: ATCC 90028, 4 h, read-out: GI
Candida albicans [28] = test: Fungicidal activity against Candida albicans ATCC 90028 assessed as log reduction in cell viability at 16 ug/ml after 48 hrs at 35 degC; type: functional
Procedure, shortened: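 MFC assay on C. albicans ATCC 90028 following M27-A3, at the molar equivalent of 16 µg/mL. CFU of treated cells were compared with CFU of the untreated inoculum. Activity is given as lg R = lg CFU/mL control − lg CFU/mL treated, and lg R ≥3 was defined as fungicidal. Values are means of two independent experiments.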

Candida albicans [29] = test: Fungicidal activity against Candida albicans ATCC 90028 assessed as drug level causing 3 fold reduction in bacterial count after 48 hrs at 35 degC; type: functional; conditions: ATCC 90028, 48 h
Vero [30] = test: Cytotoxicity in African green monkey Vero cells up to 64 ug/ml incubated for 3 to 18 hrs by XTT assay; type: cell-based; conditions: chlorocebus sabaeus
Vero [31] = test: Cytotoxicity in African green monkey Vero cells incubated for 18 hrs by XTT assay; type: cell-based; conditions: Chlorocebus sabaeus
Candida albicans [32] = test: Growth inhibition of Candida albicans ATCC 90028 at 0.0313 ug/ml incubated for 18 hrs at 35 degC by broth microdilution method relative to control; type: functional; conditions: ATCC 90028, 18 h, read-out: GI
Candida albicans [33] = test: Growth inhibition of Candida albicans ATCC 90028 at 0.0313 ug/ml incubated for 4 hrs at 35 degC by broth microdilution method relative to control; type: functional; conditions: ATCC 90028, 4 h, read-out: GI
Candida albicans [34] = test: Growth inhibition of Candida albicans ATCC 90028 at 0.625 ug/ml incubated for 18 hrs at 35 degC by broth microdilution method relative to control; type: functional; conditions: ATCC 90028, 18 h, read-out: GI
Candida albicans [35] = test: Growth inhibition of Candida albicans ATCC 90028 at 0.625 ug/ml incubated for 48 hrs at 35 degC by broth microdilution method relative to control; type: functional; conditions: ATCC 90028, 48 h, read-out: GI
Candida albicans [36] = test: Antifungal activity against Candida albicans ATCC 90028 assessed as reduction in cell viability at 1022.5 to 0.06 uM after 48 hrs in presence of ergosterol by XTT assay; type: functional; conditions: ATCC 90028, 48 h
Candida albicans [37] = test: Antifungal activity against Candida albicans ATCC 90028 assessed as reduction in cell viability at 0.1 uM after 48 hrs in presence of ergosterol by XTT assay; type: functional
Candida albicans [38] = test: Antifungal activity against Candida albicans ATCC 90028 assessed as reduction in cell viability at 0.3 uM after 48 hrs in absence of ergosterol by XTT assay; type: functional
Candida albicans [39] = test: Antifungal activity against Candida albicans ATCC 90028 assessed as reduction in cell viability after 48 hrs in absence of ergosterol by XTT assay; type: functional; conditions: ATCC 90028, 48 h

Row | Compound | viability at 25 µM (CCRF-CEM [1]) | viability at 50 µM (CCRF-CEM [2]) | viability at 100 µM (CCRF-CEM [3]) | viability at 200 µM (CCRF-CEM [4]) | viability at 25 µM (MCF7 [5]) | viability at 50 µM (MCF7 [6]) | viability at 100 µM (MCF7 [7]) | viability at 200 µM (MCF7 [8]) | inhibition of growth at 16 µg/mL (Candida albicans [10]) | inhibition of growth at 16 µg/mL (Candida albicans [11]) | inhibition of growth at 8 µg/mL (Candida albicans [12]) | inhibition of growth at 8 µg/mL (Candida albicans [13]) | inhibition of growth at 4 µg/mL (Candida albicans [14]) | inhibition of growth at 8 µg/mL (Candida albicans [15]) | inhibition of growth at 2 µg/mL (Candida albicans [16]) | inhibition of growth at 2 µg/mL (Candida albicans [17]) | inhibition of growth at 1 µg/mL (Candida albicans [18]) | inhibition of growth at 1 µg/mL (Candida albicans [19]) | inhibition of growth at 0.5 µg/mL (Candida albicans [20]) | inhibition of growth at 0.5 µg/mL (Candida albicans [21]) | other results
1 | CC(Cn1cnc2c1c(=O)n(C)c(=O)n2C)OCc1cn(CCCn2cnc3c(Br)c(Br)c(Br)c(Br)c32)nn1 (centres undefined) | 0% | 0% | 0% | 0% | 74.5% | 29.7% | 2% | 4.1% | 99.9% | 100% | 99.9% | 99.2% | 99.9% | 99% | 100% | 99.2% | 100% | 99.2% | 99.6% | 99% | EC50 (CCRF-CEM [9]): 6.3 µM; inhibition of growth at 0.25 µg/mL (Candida albicans [22]): 100%; inhibition of growth at 0.25 µg/mL (Candida albicans [23]): 99.6%; inhibition of growth at 0.125 µg/mL (Candida albicans [24]): 100%; inhibition of growth at 0.125 µg/mL (Candida albicans [25]): 99.6%; inhibition of growth at 0.0625 µg/mL (Candida albicans [26]): 99.7%; inhibition of growth at 0.0625 µg/mL (Candida albicans [27]): 99.3%; log(activity) (Candida albicans [28]): 8; MFC (Candida albicans [29]): 36 µM (≈ 28.6 µg/mL); Activity (Vero [30]): Non-Toxic; IC50 (Vero [31]): ≥ 280 µM
2 | CC(Cn1cnc2c1c(=O)n(C)c(=O)n2C)OC(=O)N1c2ccccc2C=Cc2ccccc21 (centres undefined) | 52.4% | 39.3% | 23.9% | 23.4% | 93.4% | 98.8% | 82.5% | 76.5% | 100% | 100% | 99.8% | 99.2% | 100% | 99.2% | 99.8% | 99.4% | 100% | 99.3% | 99.7% | 99.2% | inhibition of growth at 0.25 µg/mL (Candida albicans [22]): 100%; inhibition of growth at 0.25 µg/mL (Candida albicans [23]): 99.2%; inhibition of growth at 0.125 µg/mL (Candida albicans [24]): 100%; inhibition of growth at 0.125 µg/mL (Candida albicans [25]): 99.7%; inhibition of growth at 0.0625 µg/mL (Candida albicans [26]): 99.9%; inhibition of growth at 0.0625 µg/mL (Candida albicans [27]): 99.3%; inhibition of growth at 0.0313 µg/mL (Candida albicans [32]): 99.8%; inhibition of growth at 0.0313 µg/mL (Candida albicans [33]): 99.1%; log(activity) (Candida albicans [28]): 8; MFC (Candida albicans [29]): 35 µM (≈ 16 µg/mL); Activity (Vero [30]): Non-Toxic; IC50 (Vero [31]): ≥ 280 µM
3 | C[C@@H]1[C@H](O)[C@@H](C)/C=C/C=C/C=C/C=C/C=C/C=C/C=C/[C@H](O[C@@H]2O[C@H](C)[C@@H](O)[C@H](N)[C@@H]2O)C[C@@H]2O[C@](O)(C[C@@H](O)C[C@@H](O)[C@H](O)CC[C@@H](O)C[C@@H](O)CC(=O)O[C@H]1C)C[C@H](O)[C@H]2C(=O)O [AMPHOTERICIN B] |  |  |  |  |  |  |  |  |  |  |  |  |  |  |  |  |  |  |  |  | inhibition of growth at 0.625 µg/mL (Candida albicans [34]): 100%; inhibition of growth at 0.625 µg/mL (Candida albicans [35]): 100%; MIC (Candida albicans [36]): 0.1 µM; Activity (Candida albicans [37]): 78.5%; Activity (Candida albicans [38]): 95.5%; MIC (Candida albicans [39]): 0.3 µM (≈ 0.277 µg/mL)
